Reference: ChEMBL document CHEMBL1131440, “Synthesis and potent antifolate activity and cytotoxicity of B-ring deaza analogues of the nonpolyglutamatable dihydrofolate reductase inhibitor Nalpha-(4-amino-4-deoxypteroyl)-Ndelta-hemiphthaloyl- L-ornithine (PT523)” (J Med Chem, 1998)
pIC50, pKi: −log10 of the molar value.

How the values were obtained:
[1] = Compound was tested for in vitro antitumor activity, using SCC25 human head and neck squamous carcinoma cells; assay type: functional; details: SCC-25
Summary of the method: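 Clonogenic assay: SCC25 cells exposed to graded drug concentrations for 72 h at 37 °C, 5% CO2, in DMEM with 10% FBS and hydrocortisone ([…]). Then replated as single cells at drug-dependent densities and grown in drug-free medium 10-14 days. Colonies stained with crystal violet; only colonies of ≥50 cells scored. IC50 is mean ± SD of ≥3 assays on different days.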

[2] = target: T1, Dihydrofolate reductase (Homo sapiens, UniProt P00374); experiment: Compound was evaluated for the inhibition of Dihydrofolate reductase at concentration ranged from 0.15-0.50 uM
T1 sequence (P00374 whole entry): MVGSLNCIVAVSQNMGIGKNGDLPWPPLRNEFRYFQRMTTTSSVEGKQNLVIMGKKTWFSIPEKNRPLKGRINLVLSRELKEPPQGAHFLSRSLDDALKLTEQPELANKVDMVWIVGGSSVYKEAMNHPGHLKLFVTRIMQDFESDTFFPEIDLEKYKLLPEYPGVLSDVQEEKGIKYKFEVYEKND

SMILES | pIC50 [1] | pKi [2]
Nc1nc(N)c2cc(CNc3ccc(C(=O)NC(CCCNC(=O)c4ccccc4C(=O)O)C(=O)O)cc3)ccc2n1 (configuration not stated) | 9.21 | 
Nc1nc(N)c2c(Cl)c(CNc3ccc(C(=O)NC(CCCNC(=O)c4ccccc4C(=O)O)C(=O)O)cc3)ccc2n1 (configuration not stated) | 9.48 | 12.96
Nc1nc(N)c2nc(CNc3ccc(C(=O)NC(CCCNC(=O)c4ccccc4C(=O)O)C(=O)O)cc3)ccc2n1 (configuration not stated) | 8.92 | 12.72
Cc1c(CNc2ccc(C(=O)NC(CCCNC(=O)c3ccccc3C(=O)O)C(=O)O)cc2)ccc2nc(N)nc(N)c12 (configuration not stated) | 9.36 | 13.00
